Experimental data: ChEMBL document CHEMBL1125034, “Design and synthesis of 4H-3,1-benzoxazin-4-ones as potent alternate substrate inhibitors of human leukocyte elastase” (J Med Chem, 1990)

What was measured:
Neutrophil elastase = biological target: T1, Neutrophil elastase (Homo sapiens, UniProt P08246); test: Inhibition of human leukocyte elastase
T1 sequence (P08246 whole entry): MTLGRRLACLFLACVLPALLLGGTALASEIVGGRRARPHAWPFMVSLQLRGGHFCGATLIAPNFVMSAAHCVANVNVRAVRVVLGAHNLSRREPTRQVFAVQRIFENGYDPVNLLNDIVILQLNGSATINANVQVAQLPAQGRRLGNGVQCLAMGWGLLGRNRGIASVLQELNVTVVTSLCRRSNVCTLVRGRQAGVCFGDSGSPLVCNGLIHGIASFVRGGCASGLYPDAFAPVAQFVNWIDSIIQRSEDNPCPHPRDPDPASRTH

[1] = Partition coefficient (logD7.4); type: physicochemical; conditions: octanol/water, pH 7.4
[2] = Alkaline hydrolysis rate of the compound; type: ADME
In short: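 Alkaline hydrolysis rate constants measured at several pH values at 25 °C. Loss of the long-wavelength UV chromophore (λmax typically 300-345 nm) was followed by spectrophotometer.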

[3] = biological target: T2, Neutrophil elastase (Homo sapiens) (UniProt P08246); test: Component acylation rate constant for interaction with human leukocyte elastase
T2 sequence (whole entry): T1 sequence (P08246 whole entry)

[4] = biological target: T2, Neutrophil elastase (Homo sapiens); test: Component deacylation rate constant for interaction with human leukocyte elastase

Compound | Ki (Neutrophil elastase) [nM] | logD [1] | Log kOH- [2] | Log kon [3] | Log koff [4]
Cc1cccc2nc(C(F)(F)C(F)(F)C(F)(F)F)oc(=O)c12 | 30.9 | 2.9 | 2.75 |  | 
COC(=O)[C@H](CC(C)C)Nc1nc2cccc(C)c2c(=O)o1 | 251 | 3.7 | 0.59 |  | 
CC(=O)NCc1nc2ccccc2c(=O)o1 | 7590 |  | 1.86 | 2.24 | -2.88
COC(=O)C(Nc1nc2ccccc2c(=O)o1)c1ccccc1 (stereo not drawn) | 46.8 | 2.6 | 1.39 |  | 
Cc1ccc2c(=O)oc(NC(C)C)nc2c1C | 708 | 3.8 | 0.46 |  | 
CCOC(=O)CCCNc1nc2ccccc2c(=O)o1 | 18600 | 2.3 | 1.21 |  | 
CCCc1cc(N(C)C)cc2nc(NC(C)C)oc(=O)c12 | 282 |  | -2 | 2.81 | -3.74
O=c1oc(C(F)(F)F)nc2ccccc12 | 170 | 1.9 | 3.52 |  | 
Cc1cc(N)cc2nc(NC(C)C)oc(=O)c12 | 77.6 |  | -1.09 | 2.36 | -4.75
Cc1cc(N(C)C)cc2nc(NC(C)C)oc(=O)c12 | 1260 |  | -1.61 | 2.01 | -3.89
CCCNc1nc2cccc(C)c2c(=O)o1 |  |  |  | 4.75 | -3.47
CCSc1nc2ccccc2c(=O)o1 | 8.13 | 3 | 2.19 |  | 
C/C=C/c1cccc2nc(OCC)oc(=O)c12 | 0.191 |  | 1.41 | 5.54 | -4.18
Cc1nc2c(N)cccc2c(=O)o1 | 7940 |  | 2.61 | 3.3 | 
Cc1cc(C)c2c(=O)oc(NC(C)C)nc2c1 | 5.89 |  | -0.23 | 3.41 | -4.82
NC(=O)[C@@H]1CCCN1c1nc2ccccc2c(=O)o1 | 240 | 0.4 | 1.21 |  | 
O=c1oc(SCc2ccccc2)nc2ccccc12 | 39.8 | 3.6 | 2.33 |  | 
CCc1ccc2c(=O)oc(NC(C)C)nc2c1 | 182 | 3.2 | 0.69 |  | 
CC(C)NC(=O)[C@H](CC(N)=O)Nc1nc2ccccc2c(=O)o1 | 2140 | 0.2 | 1.45 |  | 
COc1cc2nc(SCc3c[nH]cn3)oc(=O)c2cc1OC | 1100 |  | 1.31 | 3.84 | -2.12

Compound | Ki (Neutrophil elastase) [nM] | logD [1] | Log kOH- [2] | Log kon [3] | Log koff [4]
CCCNC(=O)Nc1ccc2c(=O)oc(NC(C)C)nc2c1 | 1350 |  | 0.39 | 4.1 | -1.77
CCc1cc(N)cc2nc(NC(C)C)oc(=O)c12 | 17 | 1.6 | -1.26 |  | 
CCCCCCNc1nc2ccccc2c(=O)o1 |  | 3.8 | 0.96 |  | 
CSc1nc2cccc(C)c2c(=O)o1 | 1.41 |  | 1.9 | 5.4 | -3.45
Cc1cccc2nc(NC(C)C)oc(=O)c12 |  | 3 | 0.41 |  | 
CCSc1nc2ccc(NC(C)=O)cc2c(=O)o1 | 1450 |  | 2.24 | 4 | 
Cc1nc2ccccc2c(=O)o1 | 4790 | 1.3 | 1.69 |  | 
CCOc1nc2cccc(C(Br)Br)c2c(=O)o1 | 0.468 |  | 2.5 | 7 | -2.33
Cc1cccc2nc(OCC(C)C)oc(=O)c12 | 1.58 |  |  | 3.85 | -4.95
COC(=O)[C@H](CC(C)C)Nc1nc2cc(C)cc(C)c2c(=O)o1 | 1260 | 4 | -0.18 |  | 
CCc1cccc2c(=O)oc(NC(C)C)nc12 | 1000 |  |  | 4.38 | -1.62
Cc1nc2c(C)cccc2c(=O)o1 | 7410 | 2.1 | 1.18 |  | 
CCOc1nc2cc(N)cc(CC)c2c(=O)o1 | 10 | 2.7 | -0.54 |  | 
CCC(C)CNc1nc2cccc(C)c2c(=O)o1 (stereo not drawn) | 661 |  |  | 2.05 | -4.13
O=c1oc(Nc2ccccc2)nc2ccccc12 | 11000 | 3.5 | 1.18 |  | 
CC(C)Cc1nc2ccccc2c(=O)o1 | 2570 |  |  | 4.3 | 
CC(C)N(c1nc2ccccc2c(=O)o1)C(C)C | 2570 | 3.7 | 0.79 |  | 
CC[C@H](C)[C@H](Nc1nc2ccccc2c(=O)o1)C(=O)OC | 214 | 2.6 | 1.32 |  | 
O=c1oc(NCc2ccccc2)nc2ccccc12 | 955 | 2.8 | 1.12 |  | 
CCCC(C)Nc1nc2cccc(C)c2c(=O)o1 (stereo not drawn) | 741 |  |  | 3.7 | -2.43

Compound | Ki (Neutrophil elastase) [nM] | logD [1] | Log kOH- [2] | Log kon [3] | Log koff [4]
CNc1nc2ccccc2c(=O)o1 |  | 1.7 | 1.38 |  | 
CCSc1nc2cc(OC)c(OC)cc2c(=O)o1 | 1200 |  | 1.1 | 5 | 
Cc1ccc2nc(C)oc(=O)c2c1 | 34700 | 1.8 | 1.36 |  | 
CCCCNc1nc2ccccc2c(=O)o1 |  | 3.1 | 1.09 |  | 
O=c1oc(-c2ccccc2)nc2ccccc12 | 9550 |  | 1.79 | 4 | 
CCC(CC)Nc1nc2cccc(C)c2c(=O)o1 | 724 |  |  | 3.89 | -2.25
Cc1cccc2c(=O)oc(C(C)(C)C)nc12 | 55000 | 4 | 0.82 |  | 
CC(C)NC(=O)[C@H](CCC(N)=O)Nc1nc2ccccc2c(=O)o1 | 550 | -0.3 | 1.3 |  | 
Nc1ccc(CNc2nc3ccccc3c(=O)o2)cc1 | 1230 | 2 | 1.36 |  | 
CC(=O)Nc1ccc2c(=O)oc(NC(C)C)nc2c1 | 148 | 1.2 | 0.92 |  | 
NC(=O)C1CCCN1c1nc2ccccc2c(=O)o1 (stereo not drawn) | 178 | 0.4 | 1.21 |  | 
COC(=O)[C@H](Nc1nc2ccccc2c(=O)o1)c1ccccc1 | 27.5 | 2.6 | 1.39 |  | 
CCc1cc(N)cc2nc(N3CCCC3C(=O)N[C@@H](CC(C)C)C(N)=O)oc(=O)c12 (stereo partly drawn) | 115 | 1.6 | -1.08 |  | 
COc1cccc2nc(Nc3ccccc3)oc(=O)c12 | 158000 | 3.1 | 0.41 |  | 
Cc1nc2cc3ccccc3cc2c(=O)o1 | 7240 | 2.8 | 2.19 |  | 
Cc1cccc2c(=O)oc(C(F)(F)F)nc12 | 537 |  | 3.09 | 4 | 
O=c1oc(NC2CCCCC2)nc2ccccc12 | 112 | 3.5 | 0.89 |  | 
CCSc1nc2c(C)cccc2c(=O)o1 | 28.2 |  | 2.01 | 6.3 | 
